Source: ChEMBL document CHEMBL2380222, “Arylsulfonamide pyrimidines as VLA-4 antagonists” (Bioorg Med Chem Lett, 2013)
Calls of active or inactive are those of the source. The rule behind the calls is not given here.

Legend:
[1] = Oral bioavailability in Sprague-Dawley rat; type: ADME, organism-based; conditions: in vivo
[2] = Plasma concentration in po dosed Sprague-Dawley rat after 12 hrs; type: ADME, organism-based
[3] = AUC in po dosed Sprague-Dawley rat; type: ADME, organism-based; conditions: plasma
[4] = AUC in iv dosed Sprague-Dawley rat; type: ADME, organism-based; conditions: plasma
[5] = Inhibition of VLA-4 (unknown origin) binding to VCAM-1 in human Jurkat TM cells after 30 mins by fibronectin mediated cell adhesion assay; type: cell-based
Method in brief: (§1)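 Calcein-labelled Jurkat TM cells (10^5/well) in Hepes 20 mM, NaCl 140 mM, CaCl2 1 mM, MgCl2 1 mM, 0.3% BSA with activating anti-α4 TS2/16. Cells were preincubated 30 min on wet ice with anti-α5 (5 µg/ml) and a compound dose–response, then bound 35 min at 37 °C, 5% CO2 to human plasma fibronectin-coated wells. Wells were washed 3× and read by fluorescence to give IC50.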

[6] = Plasma concentration in po dosed Sprague-Dawley rat after 6 hrs; type: ADME, organism-based
Mus musculus [7] = assay: Inhibition of Eos influx in Black/6 mouse acute pulmonary cellular influx model at 1 mg/kg, po bid administered 1hr prior and 12 hrs post ova/alum challenge on day 28 and 29 relative to vehicle-treated control; type: functional
Method in brief: (§2)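 Female Black/6 mice were sensitized i.p. with ova/alum on day 1, boosted on day 14 and challenged with aerosolized ova and alum on days 28 and 29. Dosing was oral gavage (5 ml/kg) twice daily on days 28–29, 1 h before and 12 h after challenge. Reference anti-α4 antibody PS/2 was given iv at 10 mg/kg, 2 h before the first challenge. Bronchoalveolar lavage eosinophils were counted on day 30 (48 h after the first challenge) as % inhibition.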

Mus musculus [8] = assay: Inhibition of Eos influx in Black/6 mouse acute pulmonary cellular influx model at 1 mg/kg, po bid administered 1hr prior and 12 hrs post ova/alum challenge on day 28 and 29 relative to alpha4 antibody PS/2; type: functional; method in brief: as §2
Integrin alpha-V/beta-1 = Integrin alpha-V/beta-1 (Homo sapiens, UniProt P05556+P06756); assay: Inhibition of integrin alphaVbeta1 (unknown origin) binding to mouse OPN-HIS after 30 mins by fibronectin mediated cell adhesion assay; type: protein-complex assay
Integrin alpha-V/beta-1, sequence (P05556 21-798 limits assumed): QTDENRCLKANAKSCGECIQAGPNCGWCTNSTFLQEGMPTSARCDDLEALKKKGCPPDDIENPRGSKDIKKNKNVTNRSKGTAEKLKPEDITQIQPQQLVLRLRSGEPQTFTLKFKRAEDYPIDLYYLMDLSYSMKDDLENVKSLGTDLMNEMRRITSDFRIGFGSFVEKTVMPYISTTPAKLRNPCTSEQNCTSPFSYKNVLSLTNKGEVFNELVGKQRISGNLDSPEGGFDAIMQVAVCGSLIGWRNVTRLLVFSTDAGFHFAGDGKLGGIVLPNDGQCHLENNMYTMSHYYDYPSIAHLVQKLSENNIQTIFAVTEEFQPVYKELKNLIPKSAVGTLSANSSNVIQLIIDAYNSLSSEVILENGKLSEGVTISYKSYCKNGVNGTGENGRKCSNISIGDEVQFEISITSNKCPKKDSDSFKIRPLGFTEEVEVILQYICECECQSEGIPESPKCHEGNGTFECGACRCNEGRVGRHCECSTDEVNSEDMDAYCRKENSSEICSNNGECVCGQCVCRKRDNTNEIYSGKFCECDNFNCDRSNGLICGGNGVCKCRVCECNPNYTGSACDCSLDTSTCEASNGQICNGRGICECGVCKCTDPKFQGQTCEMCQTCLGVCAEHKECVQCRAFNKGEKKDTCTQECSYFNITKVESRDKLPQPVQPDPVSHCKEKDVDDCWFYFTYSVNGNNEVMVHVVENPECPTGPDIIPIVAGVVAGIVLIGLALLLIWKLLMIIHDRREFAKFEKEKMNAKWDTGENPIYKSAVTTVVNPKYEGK
Integrin alpha-V/beta-1, sequence (P06756 31-889 limits assumed): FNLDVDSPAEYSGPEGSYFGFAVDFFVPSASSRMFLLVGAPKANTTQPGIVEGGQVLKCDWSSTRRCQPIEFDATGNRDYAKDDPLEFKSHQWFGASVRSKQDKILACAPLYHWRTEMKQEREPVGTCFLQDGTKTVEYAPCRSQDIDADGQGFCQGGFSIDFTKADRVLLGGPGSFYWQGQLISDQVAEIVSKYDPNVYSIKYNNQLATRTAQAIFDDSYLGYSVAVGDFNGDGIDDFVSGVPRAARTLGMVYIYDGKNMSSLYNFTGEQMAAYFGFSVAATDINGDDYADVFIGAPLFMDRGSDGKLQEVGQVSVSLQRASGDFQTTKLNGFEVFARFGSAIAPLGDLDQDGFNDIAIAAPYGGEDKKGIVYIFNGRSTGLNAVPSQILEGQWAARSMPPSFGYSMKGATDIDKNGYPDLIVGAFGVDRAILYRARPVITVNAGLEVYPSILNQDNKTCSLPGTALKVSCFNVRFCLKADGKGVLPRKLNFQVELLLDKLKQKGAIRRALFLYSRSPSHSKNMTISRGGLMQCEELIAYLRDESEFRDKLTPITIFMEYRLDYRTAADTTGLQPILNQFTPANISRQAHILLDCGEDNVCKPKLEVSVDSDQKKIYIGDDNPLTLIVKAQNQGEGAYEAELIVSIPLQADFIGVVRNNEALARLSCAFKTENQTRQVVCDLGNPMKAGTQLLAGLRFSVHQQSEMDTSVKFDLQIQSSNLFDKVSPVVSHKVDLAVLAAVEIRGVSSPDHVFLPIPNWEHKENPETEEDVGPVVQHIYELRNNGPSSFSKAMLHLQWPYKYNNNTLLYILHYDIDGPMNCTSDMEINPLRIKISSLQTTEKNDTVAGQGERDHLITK
Integrin alpha-V/beta-1, sequence (P06756 891-1048 limits assumed): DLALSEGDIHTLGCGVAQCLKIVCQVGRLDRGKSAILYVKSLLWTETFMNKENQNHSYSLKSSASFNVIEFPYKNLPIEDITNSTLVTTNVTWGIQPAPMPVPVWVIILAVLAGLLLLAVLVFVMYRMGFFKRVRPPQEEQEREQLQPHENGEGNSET

Rattus norvegicus [9] = assay: Antirheumatic activity in Lewis rat collagen induced arthritis model assessed as ankle histology at 3 to 30 mg/kg, po bid for 21 days; type: functional, organism-based
Method in brief: (§3)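 Female Lewis rats developing type II collagen arthritis were dosed prophylactically by oral gavage, bid, at 3, 10 or 30 mg/kg for 21 days. A separate arm received methotrexate 0.05 mg/kg po qd, alone or combined. Read-outs were ankle caliper measurements as AUC, terminal hind paw weights, body weight and ankle/knee histology. Only animals with definite clinical and histopathologic disease were analysed.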

Rattus norvegicus [10] = assay: Antiarthritic activity in Lewis rat collagen induced arthritis model assessed as final paw weight at 3 mg/kg, po bid for 21 days; type: functional, organism-based; design: dose 3 mg/kg; method in brief: as §3
Rattus norvegicus [11] = assay: Antirheumatic activity in Lewis rat collagen induced arthritis model assessed as ankle histology at 0.05 mg/kg, po bid for 21 days; type: functional, organism-based; design: dose 0.05 mg/kg
Rattus norvegicus [12] = assay: Antiarthritic activity in Lewis rat collagen induced arthritis model assessed as final paw weight at 10 to 30 mg/kg, po bid for 21 days; type: functional, organism-based; method in brief: as §3
Cavia porcellus = assay: Antiinflammatory activity in guinea pig at 30 to 300 mg/kg, po bid for 12 days; type: functional, organism-based
Method in brief: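 Guinea pig EAE: animals were immunized, and only those with established disease (clinical score >0) were randomized at 16–18 days post-immunization. Oral dosing was bid for 12 days at 30 or 300 mg/kg. Natalizumab was given every other day as comparator. The read-out was clinical score over the treatment period.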

Rattus norvegicus [13] = assay: Antiarthritic activity in Lewis rat collagen induced arthritis model assessed as inhibition of AUC for ankle swelling at 3 mg/kg, po bid for 21 days; type: functional; conditions: 504 h, read-out: INH; method in brief: as §3
Rattus norvegicus [14] = assay: Antiarthritic activity in Lewis rat collagen induced arthritis model assessed as AUC for ankle swelling at 10 to 30 mg/kg, po bid for 21 days; type: functional, organism-based; method in brief: as §3
Rattus norvegicus [15] = assay: Antiarthritic activity in Lewis rat collagen induced arthritis model assessed as bone resorbtion at 3 to 30 mg/kg, po bid for 21 days; type: functional, organism-based; method in brief: as §3
Rattus norvegicus [16] = assay: Antiarthritic activity in Lewis rat collagen induced arthritis model assessed as cartilage destruction at 3 to 30 mg/kg, po bid for 21 days; type: functional, organism-based; method in brief: as §3
Rattus norvegicus [17] = assay: Antiarthritic activity in Lewis rat collagen induced arthritis model at 3 to 30 mg/kg, po bid for 21 days; type: functional, organism-based; method in brief: as §3
Mus musculus [18] = assay: Inhibition of Eos influx in Black/6 mouse acute pulmonary cellular influx model at 3 mg/kg, po bid administered 1hr prior and 12 hrs post ova/alum challenge on day 28 and 29 relative to vehicle-treated control; type: functional
Method in brief: (§4)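 Female Black/6 mice were sensitized i.p. with ova/alum on day 1, boosted on day 14, and challenged with aerosolized ova on days 28 and 29. Compound was given by oral gavage (5 ml/kg) twice daily on days 28–29, 1 h before and 12 h after challenge. BAL was collected on day 30, 48 h after the first challenge. Eosinophil influx was reported as % inhibition against vehicle or against PS/2 (anti-α4, 10 mg/kg iv, 2 h before first challenge).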

Mus musculus [19] = assay: Inhibition of Eos influx in Black/6 mouse acute pulmonary cellular influx model at 3 mg/kg, po bid administered 1hr prior and 12 hrs post ova/alum challenge on day 28 and 29 relative to PS/2; type: functional; method in brief: as §4
[20] = Inhibition of VLA-4 in mouse serum binding to VCAM-1 in human Jurkat TM cells after 30 mins by fibronectin mediated cell adhesion assay; type: cell-based; conditions: 0.5 h
[21] = Inhibition of VLA-4 in rat serum binding to VCAM-1 in human Jurkat TM cells after 30 mins by fibronectin mediated cell adhesion assay; type: cell-based; conditions: 0.5 h
Method in brief: (§5)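 Cells were preincubated 30 min on wet ice with anti-α5 (5 µg/ml) and a compound dose–response, then allowed to bind 35 min at 37 °C, 5% CO2 to human plasma fibronectin-coated wells. Wells were washed 3× and read by fluorescence to give IC50.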

[22] = Inhibition of VLA-4 in human serum binding to VCAM-1 in human Jurkat TM cells after 30 mins by fibronectin mediated cell adhesion assay; type: cell-based; conditions: 0.5 h; method in brief: as §5
[23] = Inhibition of VLA-4 binding to VCAM-1 in human Jurkat TM cells after 30 mins by fibronectin mediated cell adhesion assay using BSA; type: cell-based; method in brief: as §1
[24] = molecular target: Integrin alpha-L/beta-2 (LFA-1) (Homo sapiens, UniProt P05107+P20701); assay: Inhibition of integrin alphaLbeta2 (unknown origin) binding to ICAM in human 8866 cells after 30 mins by ICAM mediated cell adhesion assay
Integrin alpha-L/beta-2 (LFA-1), sequence (P20701 whole entry): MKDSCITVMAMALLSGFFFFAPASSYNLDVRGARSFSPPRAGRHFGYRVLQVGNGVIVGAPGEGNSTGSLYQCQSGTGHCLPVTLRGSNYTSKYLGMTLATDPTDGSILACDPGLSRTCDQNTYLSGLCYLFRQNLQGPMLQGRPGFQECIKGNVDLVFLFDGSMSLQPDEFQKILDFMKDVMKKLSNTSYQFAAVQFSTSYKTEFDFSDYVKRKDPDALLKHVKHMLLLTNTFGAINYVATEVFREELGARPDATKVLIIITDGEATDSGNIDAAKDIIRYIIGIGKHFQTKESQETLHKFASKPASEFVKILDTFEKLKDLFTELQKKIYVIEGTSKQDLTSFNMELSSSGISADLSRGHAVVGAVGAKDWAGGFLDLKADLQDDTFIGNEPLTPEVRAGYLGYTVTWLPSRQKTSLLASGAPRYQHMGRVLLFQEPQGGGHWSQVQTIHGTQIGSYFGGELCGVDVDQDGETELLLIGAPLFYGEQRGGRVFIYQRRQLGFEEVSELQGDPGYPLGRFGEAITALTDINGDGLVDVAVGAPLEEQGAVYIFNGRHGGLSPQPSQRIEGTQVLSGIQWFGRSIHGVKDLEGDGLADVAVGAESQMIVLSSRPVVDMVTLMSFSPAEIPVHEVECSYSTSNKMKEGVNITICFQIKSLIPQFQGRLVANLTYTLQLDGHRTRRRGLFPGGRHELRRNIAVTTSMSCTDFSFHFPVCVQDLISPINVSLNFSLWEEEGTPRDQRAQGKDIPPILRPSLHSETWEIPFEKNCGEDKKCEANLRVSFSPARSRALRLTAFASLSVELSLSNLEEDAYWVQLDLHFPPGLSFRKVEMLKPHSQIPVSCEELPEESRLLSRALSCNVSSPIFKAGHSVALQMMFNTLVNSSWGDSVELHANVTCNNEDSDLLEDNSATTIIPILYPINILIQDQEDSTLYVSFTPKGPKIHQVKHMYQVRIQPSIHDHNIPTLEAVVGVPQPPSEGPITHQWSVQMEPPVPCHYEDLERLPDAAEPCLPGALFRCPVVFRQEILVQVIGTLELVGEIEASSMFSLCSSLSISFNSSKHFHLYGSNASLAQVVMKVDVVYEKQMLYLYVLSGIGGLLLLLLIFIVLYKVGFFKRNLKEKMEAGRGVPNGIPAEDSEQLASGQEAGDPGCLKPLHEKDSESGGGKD
Integrin alpha-L/beta-2 (LFA-1), sequence (P05107 whole entry): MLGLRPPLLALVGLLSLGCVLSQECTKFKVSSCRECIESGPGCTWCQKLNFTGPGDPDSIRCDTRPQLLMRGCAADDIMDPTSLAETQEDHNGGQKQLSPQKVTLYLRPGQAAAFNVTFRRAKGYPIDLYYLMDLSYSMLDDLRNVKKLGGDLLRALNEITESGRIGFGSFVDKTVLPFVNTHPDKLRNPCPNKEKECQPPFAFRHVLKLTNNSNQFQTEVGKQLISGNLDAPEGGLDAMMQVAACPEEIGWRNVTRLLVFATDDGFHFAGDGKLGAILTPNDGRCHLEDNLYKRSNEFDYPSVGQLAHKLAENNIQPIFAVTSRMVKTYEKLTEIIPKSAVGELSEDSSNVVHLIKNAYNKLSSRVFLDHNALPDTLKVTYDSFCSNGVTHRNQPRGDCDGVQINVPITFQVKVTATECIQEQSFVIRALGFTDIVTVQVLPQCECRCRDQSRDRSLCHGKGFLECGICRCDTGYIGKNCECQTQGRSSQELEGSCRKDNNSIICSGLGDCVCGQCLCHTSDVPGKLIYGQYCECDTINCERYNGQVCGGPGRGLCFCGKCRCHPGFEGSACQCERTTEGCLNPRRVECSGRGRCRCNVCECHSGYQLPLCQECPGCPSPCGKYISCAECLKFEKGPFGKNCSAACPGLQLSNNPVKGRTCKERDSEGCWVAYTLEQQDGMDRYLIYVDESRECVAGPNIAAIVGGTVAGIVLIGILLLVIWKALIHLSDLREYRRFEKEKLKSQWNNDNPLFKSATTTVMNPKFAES

Integrin alpha-5/beta-1 = Integrin alpha-5/beta-1 (Homo sapiens, UniProt P05556+P08648); assay: Inhibition of integrin alpha5beta1 (unknown origin) binding to fibronectin in human THP1 cells after 30 mins by fibronectin mediated cell adhesion assay
Integrin alpha-5/beta-1, sequence (P05556 21-798 limits assumed): as the sequence (P05556 21-798 limits assumed) above
Integrin alpha-5/beta-1, sequence (P08648 42-894 limits assumed): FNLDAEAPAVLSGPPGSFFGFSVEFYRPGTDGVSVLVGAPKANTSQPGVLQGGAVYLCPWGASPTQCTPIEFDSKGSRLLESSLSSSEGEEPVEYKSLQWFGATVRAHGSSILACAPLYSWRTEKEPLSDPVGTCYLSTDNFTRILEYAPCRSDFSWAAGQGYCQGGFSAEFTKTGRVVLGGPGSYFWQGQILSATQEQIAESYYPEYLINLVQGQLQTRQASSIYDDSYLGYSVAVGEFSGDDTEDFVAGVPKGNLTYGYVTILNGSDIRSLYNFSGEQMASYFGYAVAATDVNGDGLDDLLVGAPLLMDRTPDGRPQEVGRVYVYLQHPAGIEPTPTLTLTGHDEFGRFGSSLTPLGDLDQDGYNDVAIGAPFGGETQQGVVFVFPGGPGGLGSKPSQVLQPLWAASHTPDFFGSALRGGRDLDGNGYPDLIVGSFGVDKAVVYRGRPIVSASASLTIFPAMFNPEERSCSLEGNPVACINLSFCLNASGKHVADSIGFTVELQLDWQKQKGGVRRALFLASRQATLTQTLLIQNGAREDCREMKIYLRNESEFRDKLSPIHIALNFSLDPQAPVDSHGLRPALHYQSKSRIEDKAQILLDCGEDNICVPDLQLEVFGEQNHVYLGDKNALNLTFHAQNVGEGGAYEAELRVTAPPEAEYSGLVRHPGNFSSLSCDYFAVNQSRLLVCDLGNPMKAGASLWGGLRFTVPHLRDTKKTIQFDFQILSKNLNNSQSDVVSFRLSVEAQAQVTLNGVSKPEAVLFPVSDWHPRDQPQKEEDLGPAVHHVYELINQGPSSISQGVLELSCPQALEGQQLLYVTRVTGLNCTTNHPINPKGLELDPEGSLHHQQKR
Integrin alpha-5/beta-1, sequence (P08648 895-1049 limits assumed): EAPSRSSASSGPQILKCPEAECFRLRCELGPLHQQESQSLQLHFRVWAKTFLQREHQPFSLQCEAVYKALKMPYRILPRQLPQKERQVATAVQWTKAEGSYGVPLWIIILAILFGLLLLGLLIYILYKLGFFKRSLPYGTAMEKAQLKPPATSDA

CCN(CC)c1ncc(N(C)S(=O)(=O)c2ccc(F)cc2F)c(N[C@@H](Cc2ccc(OC(=O)N3CCCC3)cc2)C(=O)O)n1
bioavailability [1]: 17%
concentration at 12 h [2]: 100 ng/mL
AUC [3]: 16000 ng·h/mL
AUC [4]: 90000 ng·h/mL
IC50 [5]: 8 nM

CCN(CC)c1ncc(N(C)S(=O)(=O)c2ccc(C)cc2)c(N[C@@H](Cc2ccc(OC(=O)N3CCCC3)cc2)C(=O)O)n1
bioavailability [1]: 43%
concentration at 12 h [2]: 450 ng/mL
AUC [3]: 74000 ng·h/mL
AUC [4]: 173000 ng·h/mL
IC50 [5]: 6 nM

CCN(CC)c1ncc(N(C(C)C)S(=O)(=O)c2ccc(F)cc2)c(N[C@@H](Cc2ccc(OC(=O)N(C)C)cc2)C(=O)O)n1
IC50 [5]: 5 nM

CCN(CC)c1ncc(N(C)S(=O)(=O)c2ccc(C)cc2)c(N[C@@H](Cc2ccc(OC(=O)N(C)C)cc2)C(=O)O)n1
bioavailability [1]: 15%
AUC [3]: 6000 ng·h/mL
concentration at 6 h [6]: 100 ng/mL
AUC [4]: 41000 ng·h/mL
IC50 [5]: 2 nM

CCN(CC)c1ncc(N(CC)S(=O)(=O)c2ccc(Cl)cc2)c(N[C@@H](Cc2ccc(OC(=O)N(C)C)cc2)C(=O)O)n1
bioavailability [1]: 33%
concentration at 12 h [2]: 12 ng/mL
AUC [3]: 5100 ng·h/mL
AUC [4]: 17000 ng·h/mL
IC50 [5]: 7 nM

CCN(CC)c1ncc(N(C)S(=O)(=O)c2ccc(Cl)cc2)c(N[C@@H](Cc2ccc(OC(=O)N(C)C)cc2)C(=O)O)n1
bioavailability [1]: 73%
concentration at 12 h [2]: 130 ng/mL
AUC [3]: 23000 ng·h/mL
AUC [4]: 32000 ng·h/mL
IC50 [5]: 3 nM

CCN(CC)c1ncc(N(CC)S(=O)(=O)c2ccc(Cl)cc2)c(N[C@@H](Cc2ccc(OC(=O)N3CCCC3)cc2)C(=O)O)n1
bioavailability [1]: 31%
concentration at 12 h [2]: 100 ng/mL
AUC [3]: 34000 ng·h/mL
AUC [4]: 110000 ng·h/mL
IC50 [5]: 17 nM

C#CCN(c1cnc(N(CC)CC)nc1N[C@@H](Cc1ccc(OC(=O)N2CCCC2)cc1)C(=O)O)S(=O)(=O)c1ccc(F)cc1F
bioavailability [1]: 33%
concentration at 12 h [2]: 120 ng/mL
AUC [3]: 42000 ng·h/mL
AUC [4]: 126000 ng·h/mL
IC50 [5]: 13 nM

CCN(CC)c1ncc(N(CC)S(=O)(=O)c2ccc(F)cc2)c(N[C@@H](Cc2ccc(OC(=O)N(C)C)cc2)C(=O)O)n1
bioavailability [1]: 44%
concentration at 12 h [2]: 60 ng/mL
AUC [3]: 14000 ng·h/mL
AUC [4]: 32000 ng·h/mL
IC50 [5]: 1 nM

C#CCN(c1cnc(N(CC)CC)nc1N[C@@H](Cc1ccc(OC(=O)N2CCCC2)cc1)C(=O)O)S(=O)(=O)c1ccc(F)cc1
inhibition in vivo at 1 mg/kg (Mus musculus [7]): 0%
inhibition in vivo at 1 mg/kg (Mus musculus [8]): 0%
IC50 (Integrin alpha-V/beta-1): 500 nM
Activity (Rattus norvegicus [9]): Active
Activity (Rattus norvegicus [10]): Active
Activity (Rattus norvegicus [11]): Active
Activity (Rattus norvegicus [12]): Active
Activity (Cavia porcellus): Active
inhibition in vivo at 3 mg/kg (Rattus norvegicus [13]): 15%
Activity (Rattus norvegicus [14]): Active
Activity (Rattus norvegicus [15]): Active
Activity (Rattus norvegicus [16]): Active
Activity (Rattus norvegicus [17]): Active
inhibition in vivo at 3 mg/kg (Mus musculus [18]): 41%
inhibition in vivo at 3 mg/kg (Mus musculus [19]): 74%
IC50 [20]: 36 nM
IC50 [21]: 1900 nM
IC50 [22]: 4600 nM
IC50 [23]: 9 nM
bioavailability [1]: 56%
concentration at 12 h [2]: 1310 ng/mL
AUC [3]: 88000 ng·h/mL
AUC [4]: 156000 ng·h/mL
IC50 [5]: 8 nM
IC50 [24]: > 30000 nM
IC50 (Integrin alpha-5/beta-1): > 30000 nM
